Reference: ChEMBL document CHEMBL1777751, “Virtual screening and further development of novel ALK inhibitors” (Bioorg Med Chem, 2011)
Values belong to the molecule of their own block, whether it stands above or below them.

Key:
[1] = target: T1, ALK tyrosine kinase receptor (Homo sapiens, UniProt Q9UM73); test: Inhibition of ALK using FL-Peptide 13, 5-FAM-KKSRGDYMTMQIG-CONH2 substrate after 60 mins by mobility shift assay
Target sequence in this assay (Q9UM73 whole entry): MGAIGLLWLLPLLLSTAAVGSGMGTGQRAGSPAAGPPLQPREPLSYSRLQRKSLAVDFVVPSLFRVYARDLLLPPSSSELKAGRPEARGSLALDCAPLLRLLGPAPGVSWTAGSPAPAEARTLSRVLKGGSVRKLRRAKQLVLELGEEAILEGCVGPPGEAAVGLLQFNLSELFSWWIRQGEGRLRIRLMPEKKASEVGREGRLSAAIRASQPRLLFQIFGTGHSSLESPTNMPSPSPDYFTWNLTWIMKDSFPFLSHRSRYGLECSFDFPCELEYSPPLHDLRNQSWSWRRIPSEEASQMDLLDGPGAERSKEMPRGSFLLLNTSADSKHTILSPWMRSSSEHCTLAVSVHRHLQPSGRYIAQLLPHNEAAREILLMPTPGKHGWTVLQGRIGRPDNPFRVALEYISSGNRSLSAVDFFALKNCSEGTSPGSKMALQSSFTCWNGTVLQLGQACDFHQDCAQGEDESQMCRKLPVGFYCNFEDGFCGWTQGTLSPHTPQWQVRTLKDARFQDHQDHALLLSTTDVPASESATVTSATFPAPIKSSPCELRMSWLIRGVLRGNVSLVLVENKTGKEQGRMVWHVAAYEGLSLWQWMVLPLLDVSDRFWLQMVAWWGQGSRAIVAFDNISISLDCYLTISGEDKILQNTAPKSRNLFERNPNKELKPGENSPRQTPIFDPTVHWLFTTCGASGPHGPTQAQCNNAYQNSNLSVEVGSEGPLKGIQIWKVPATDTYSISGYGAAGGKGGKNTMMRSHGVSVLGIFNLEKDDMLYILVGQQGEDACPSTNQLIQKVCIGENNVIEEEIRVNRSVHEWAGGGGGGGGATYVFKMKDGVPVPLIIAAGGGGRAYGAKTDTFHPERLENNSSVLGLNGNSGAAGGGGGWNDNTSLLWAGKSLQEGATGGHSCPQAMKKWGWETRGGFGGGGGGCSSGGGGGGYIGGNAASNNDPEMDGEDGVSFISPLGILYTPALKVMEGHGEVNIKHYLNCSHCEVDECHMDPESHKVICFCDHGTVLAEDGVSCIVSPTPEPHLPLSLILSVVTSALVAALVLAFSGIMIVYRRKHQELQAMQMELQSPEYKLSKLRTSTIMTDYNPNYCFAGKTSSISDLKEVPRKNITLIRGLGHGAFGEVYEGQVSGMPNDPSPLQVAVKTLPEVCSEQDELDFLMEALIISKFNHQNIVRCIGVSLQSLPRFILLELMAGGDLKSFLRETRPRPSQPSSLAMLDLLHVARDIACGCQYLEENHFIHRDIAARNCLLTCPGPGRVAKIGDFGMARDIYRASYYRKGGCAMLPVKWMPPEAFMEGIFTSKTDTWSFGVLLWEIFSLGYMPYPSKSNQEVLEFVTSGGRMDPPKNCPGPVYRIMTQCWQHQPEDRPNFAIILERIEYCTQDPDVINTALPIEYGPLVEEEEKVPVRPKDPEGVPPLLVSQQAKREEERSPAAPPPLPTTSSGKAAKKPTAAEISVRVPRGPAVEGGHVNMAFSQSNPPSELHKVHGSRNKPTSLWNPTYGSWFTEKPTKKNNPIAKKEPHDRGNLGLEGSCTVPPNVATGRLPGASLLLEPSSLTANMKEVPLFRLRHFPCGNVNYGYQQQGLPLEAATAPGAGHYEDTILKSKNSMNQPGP

[2] = target: T1, ALK tyrosine kinase receptor; test: Inhibition of ALK using FL-Peptide 13, 5-FAM-KKSRGDYMTMQIG-CONH2 substrate at 10 uM after 60 mins by mobility shift assay
How it was run: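 Recombinant ALK at 42 ng/mL, with 1.5 µM fluorescent peptide substrate and ATP. Buffer: 50 mM Hepes pH 7.4, 10 mM MgCl2, 1 mM DTT, 1% protease and 1% phosphatase inhibitor cocktails, 0.01% Brij-35. Compound was added in 5% DMSO. Incubated 60 min at room temperature, then read by mobility shift.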
Target sequence in this assay (Q9UM73 19-1620 limits assumed): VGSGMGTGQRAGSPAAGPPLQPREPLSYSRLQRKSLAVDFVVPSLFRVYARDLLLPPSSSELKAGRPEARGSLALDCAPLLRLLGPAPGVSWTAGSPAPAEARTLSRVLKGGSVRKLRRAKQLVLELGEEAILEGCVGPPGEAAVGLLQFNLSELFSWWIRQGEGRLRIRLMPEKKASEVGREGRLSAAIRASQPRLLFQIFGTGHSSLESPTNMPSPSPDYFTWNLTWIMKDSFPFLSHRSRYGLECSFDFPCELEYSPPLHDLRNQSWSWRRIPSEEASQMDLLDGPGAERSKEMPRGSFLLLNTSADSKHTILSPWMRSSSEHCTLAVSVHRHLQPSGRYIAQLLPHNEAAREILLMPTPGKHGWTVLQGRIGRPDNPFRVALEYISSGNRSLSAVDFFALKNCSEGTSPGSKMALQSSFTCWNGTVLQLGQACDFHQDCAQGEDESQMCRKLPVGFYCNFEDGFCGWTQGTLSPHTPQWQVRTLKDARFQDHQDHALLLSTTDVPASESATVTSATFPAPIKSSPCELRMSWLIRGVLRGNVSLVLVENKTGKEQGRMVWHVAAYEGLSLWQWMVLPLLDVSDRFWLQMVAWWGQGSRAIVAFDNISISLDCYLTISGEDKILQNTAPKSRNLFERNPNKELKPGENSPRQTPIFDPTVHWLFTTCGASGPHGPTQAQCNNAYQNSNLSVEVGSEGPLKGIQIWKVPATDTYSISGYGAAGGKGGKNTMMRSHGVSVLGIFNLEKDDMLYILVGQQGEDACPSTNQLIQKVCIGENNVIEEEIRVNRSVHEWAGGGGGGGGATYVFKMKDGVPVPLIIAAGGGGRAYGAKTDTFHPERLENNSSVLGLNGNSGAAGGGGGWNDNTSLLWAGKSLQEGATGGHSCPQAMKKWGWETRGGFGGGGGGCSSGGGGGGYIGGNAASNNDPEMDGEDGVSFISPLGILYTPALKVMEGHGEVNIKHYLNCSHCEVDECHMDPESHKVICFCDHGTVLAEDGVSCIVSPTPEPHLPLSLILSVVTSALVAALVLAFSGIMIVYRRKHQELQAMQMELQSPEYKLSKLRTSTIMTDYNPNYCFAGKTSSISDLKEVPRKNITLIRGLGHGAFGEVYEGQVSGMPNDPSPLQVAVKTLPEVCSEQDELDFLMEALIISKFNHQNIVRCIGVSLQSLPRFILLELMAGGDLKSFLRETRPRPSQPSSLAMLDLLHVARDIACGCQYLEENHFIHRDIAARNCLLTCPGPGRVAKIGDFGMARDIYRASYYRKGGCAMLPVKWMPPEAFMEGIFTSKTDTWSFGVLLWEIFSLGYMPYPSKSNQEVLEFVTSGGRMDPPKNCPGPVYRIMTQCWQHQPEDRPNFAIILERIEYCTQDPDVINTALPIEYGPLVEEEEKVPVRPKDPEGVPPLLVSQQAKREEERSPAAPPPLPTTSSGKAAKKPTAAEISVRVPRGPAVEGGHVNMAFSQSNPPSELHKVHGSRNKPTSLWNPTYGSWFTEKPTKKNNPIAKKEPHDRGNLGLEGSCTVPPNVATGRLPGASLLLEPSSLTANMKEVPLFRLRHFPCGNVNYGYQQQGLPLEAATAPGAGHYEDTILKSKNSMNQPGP

[3] = target: Vascular endothelial growth factor receptor 2 (Homo sapiens) (UniProt P35968); test: Inhibition of KDR at 4 uM by mobility shift assay
How it was run: (§1)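 Tyrosine kinase panel run by a contract lab. Each enzyme was incubated with 1 mM ATP and 1 µM of its appropriate peptide substrate, and the product was then read by mobility shift.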

[4] = target: Tyrosine-protein kinase SYK (Homo sapiens) (UniProt P43405); test: Inhibition of SYK at 4 uM by mobility shift assay; how it was run: as §1
[5] = target: Epidermal growth factor receptor (Homo sapiens) (UniProt P00533); test: Inhibition of EGFR at 4 uM by mobility shift assay; how it was run: as §1
[6] = target: Fibroblast growth factor receptor 1 (Homo sapiens) (UniProt P11362); test: Inhibition of FGFR1 at 4 uM by mobility shift assay; how it was run: as §1
Sequence of Fibroblast growth factor receptor 1 (Homo sapiens) (P11362 22-822 limits assumed): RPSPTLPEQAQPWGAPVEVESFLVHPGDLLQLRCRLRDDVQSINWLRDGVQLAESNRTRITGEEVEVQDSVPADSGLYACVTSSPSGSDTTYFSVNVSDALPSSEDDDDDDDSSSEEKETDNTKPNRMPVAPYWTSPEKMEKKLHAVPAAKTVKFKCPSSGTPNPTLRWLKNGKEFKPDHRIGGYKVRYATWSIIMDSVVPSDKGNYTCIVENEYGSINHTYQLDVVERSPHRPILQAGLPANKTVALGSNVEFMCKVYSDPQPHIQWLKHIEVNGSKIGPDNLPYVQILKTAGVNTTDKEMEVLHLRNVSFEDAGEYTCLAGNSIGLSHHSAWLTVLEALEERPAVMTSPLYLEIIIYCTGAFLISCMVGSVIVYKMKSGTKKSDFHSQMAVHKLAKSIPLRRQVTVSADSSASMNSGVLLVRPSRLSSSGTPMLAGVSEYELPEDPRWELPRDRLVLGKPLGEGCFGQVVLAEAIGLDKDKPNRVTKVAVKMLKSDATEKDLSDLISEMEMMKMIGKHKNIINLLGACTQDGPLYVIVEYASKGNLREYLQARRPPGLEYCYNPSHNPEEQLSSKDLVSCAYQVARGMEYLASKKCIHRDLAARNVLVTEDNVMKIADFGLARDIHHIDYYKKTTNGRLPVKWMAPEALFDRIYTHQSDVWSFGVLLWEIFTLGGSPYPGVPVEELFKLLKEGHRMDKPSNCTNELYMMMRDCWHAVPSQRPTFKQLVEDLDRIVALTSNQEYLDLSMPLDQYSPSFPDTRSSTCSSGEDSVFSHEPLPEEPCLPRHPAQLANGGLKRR

[7] = target: Receptor-type tyrosine-protein kinase FLT3 (Homo sapiens) (UniProt P36888); test: Inhibition of FLT3 at 4 uM by mobility shift assay; how it was run: as §1
[8] = target: Insulin receptor (Homo sapiens) (UniProt P06213); test: Inhibition of INSR at 4 uM by mobility shift assay; how it was run: as §1
[9] = Inhibition of NPM1/ALK at 4 uM by mobility shift assay; how it was run: as §1
[10] = target: Tyrosine-protein kinase ABL1 (Homo sapiens) (UniProt P00519); test: Inhibition of ABL at 4 uM by mobility shift assay; how it was run: as §1
[11] = target: Tyrosine-protein kinase Lck (Homo sapiens) (UniProt P06239); test: Inhibition of LCK at 4 uM by mobility shift assay; how it was run: as §1
[12] = target: Platelet-derived growth factor receptor alpha (Homo sapiens) (UniProt P16234); test: Inhibition of PDGFRa at 4 uM by mobility shift assay; how it was run: as §1
[13] = target: Angiopoietin-1 receptor (Homo sapiens) (UniProt Q02763); test: Inhibition of TIE2 at 4 uM by mobility shift assay; how it was run: as §1
[14] = target: High affinity nerve growth factor receptor (Homo sapiens) (UniProt P04629); test: Inhibition of TRKA at 4 uM by mobility shift assay; how it was run: as §1
[15] = target: T1, ALK tyrosine kinase receptor; test: Inhibition of EML4-ALK at 4 uM by mobility shift assay; how it was run: as §1
Target sequence in this assay (Q9UM73 19-1620 limits assumed): as the sequence (Q9UM73 19-1620 limits assumed) above

[16] = target: Tyrosine-protein kinase JAK3 (Homo sapiens) (UniProt P52333); test: Inhibition of JAK3 at 4 uM by mobility shift assay; how it was run: as §1
[17] = target: Tyrosine-protein kinase CSK (Homo sapiens) (UniProt P41240); test: Inhibition of CSK at 4 uM by mobility shift assay; how it was run: as §1
[18] = target: Hepatocyte growth factor receptor (Homo sapiens) (UniProt P08581); test: Inhibition of MET at 4 uM by mobility shift assay; how it was run: as §1
[19] = target: Proto-oncogene tyrosine-protein kinase Src (Homo sapiens) (UniProt P12931); test: Inhibition of SRC at 4 uM by mobility shift assay; how it was run: as §1
[20] = target: Protein-tyrosine kinase 2-beta (Homo sapiens) (UniProt Q14289); test: Inhibition of PYK2 at 4 uM by mobility shift assay; how it was run: as §1
[21] = target: Ephrin type-A receptor 2 (Homo sapiens) (UniProt P29317); test: Inhibition of EPHA2 at 4 uM by mobility shift assay; how it was run: as §1
[22] = target: Tyrosine-protein kinase receptor TYRO3 (Homo sapiens) (UniProt Q06418); test: Inhibition of TYRO3 at 4 uM by mobility shift assay; how it was run: as §1
[23] = target: T1, ALK tyrosine kinase receptor; test: Inhibition of ALK at 4 uM by mobility shift assay; how it was run: as §1
Target sequence in this assay (Q9UM73 19-1620 limits assumed): as above

[24] = target: Ephrin type-B receptor 4 (Homo sapiens) (UniProt P54760); test: Inhibition of EPHB4 at 4 uM by mobility shift assay
Sequence of Ephrin type-B receptor 4 (Homo sapiens) (P54760 whole entry, looked up): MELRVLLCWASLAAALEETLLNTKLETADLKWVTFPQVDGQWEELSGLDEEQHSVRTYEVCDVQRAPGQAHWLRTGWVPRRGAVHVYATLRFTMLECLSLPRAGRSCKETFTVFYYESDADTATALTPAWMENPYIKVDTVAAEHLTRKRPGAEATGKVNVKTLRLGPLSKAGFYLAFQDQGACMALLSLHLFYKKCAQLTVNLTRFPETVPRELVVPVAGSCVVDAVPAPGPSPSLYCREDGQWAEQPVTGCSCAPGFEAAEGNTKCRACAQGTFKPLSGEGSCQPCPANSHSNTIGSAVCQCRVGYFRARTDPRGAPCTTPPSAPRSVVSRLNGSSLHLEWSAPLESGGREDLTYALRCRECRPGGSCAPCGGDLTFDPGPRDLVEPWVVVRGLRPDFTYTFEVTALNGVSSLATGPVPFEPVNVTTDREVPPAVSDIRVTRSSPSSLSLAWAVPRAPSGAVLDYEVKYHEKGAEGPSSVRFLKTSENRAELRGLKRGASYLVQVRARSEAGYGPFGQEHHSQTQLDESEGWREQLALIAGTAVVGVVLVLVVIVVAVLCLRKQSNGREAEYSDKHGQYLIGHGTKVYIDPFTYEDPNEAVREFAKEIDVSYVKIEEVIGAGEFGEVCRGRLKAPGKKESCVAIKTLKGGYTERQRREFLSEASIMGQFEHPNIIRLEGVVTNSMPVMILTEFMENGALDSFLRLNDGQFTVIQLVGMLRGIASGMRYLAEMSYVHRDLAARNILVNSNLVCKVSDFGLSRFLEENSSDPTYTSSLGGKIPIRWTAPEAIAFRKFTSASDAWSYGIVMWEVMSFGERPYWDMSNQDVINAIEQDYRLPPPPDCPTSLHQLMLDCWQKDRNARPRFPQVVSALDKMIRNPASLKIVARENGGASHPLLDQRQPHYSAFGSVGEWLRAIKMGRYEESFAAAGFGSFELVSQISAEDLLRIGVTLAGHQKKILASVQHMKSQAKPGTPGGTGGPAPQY

[25] = target: Tyrosine-protein kinase ITK/TSK (Homo sapiens) (UniProt Q08881); test: Inhibition of ITK at 4 uM by mobility shift assay; how it was run: as §1
[26] = target: Insulin-like growth factor 1 receptor (Homo sapiens) (UniProt P08069); test: Inhibition of IGF-1R at 4 uM by mobility shift assay; how it was run: as §1

Structure (SMILES): COc1cc2ncnc(Nc3ccc(O)cc3)c2cc1OC [WHI-P131]
IC50 [1]: 2.4 µM

Structure (SMILES): NC(Cc1cc(O)c(O)cc1O)C(O)O (stereo not given)
inhibition [2]: > 50%

Structure (SMILES): Cc1[nH]c(/C=C2\C(=O)Nc3ccccc32)c(C)c1-c1cccc(NCCN)c1
IC50 [1]: 0.604 µM

Structure (SMILES): Oc1ccc(Nc2nc(-c3ccccc3O)nc3ccccc23)cc1
IC50 [1]: 4.24 µM

Structure (SMILES): Oc1ccccc1-c1nc(Nc2ccc(Cl)cc2)c2ccccc2n1
IC50 [1]: 6.46 µM

Structure (SMILES): COc1cc(-c2nc3cc(C)ccn3c2/N=C/c2cc(Cl)ccc2O)ccc1O
IC50 [1]: 2.4 µM

Structure (SMILES): O=C1Nc2ccccc2/C1=C/c1c[nH]nc1-c1cccs1
inhibition [2]: > 50%

Structure (SMILES): Cc1cc(-c2cccc(N)c2)c(/C=C2\C(=O)Nc3ccc(N)cc32)[nH]1
IC50 [1]: 0.0508 µM

Structure (SMILES): Oc1c2ccccc2c2c3c(cccc13)N=N2
inhibition [2]: > 50%

Structure (SMILES): COc1cc(N2CCCC2)ccc1/C=C1\C(=O)NC(=O)N(c2cccnc2)C1=O
inhibition [2]: > 50%

Structure (SMILES): O=C1c2c(cc(O)c(O)c2O)CCCC1O (stereo not given)
inhibition [2]: > 50%

Structure (SMILES): Cc1ccc(NC2=NC(=O)/C(=C3\C(=O)Nc4ccccc43)S2)cc1
IC50 [1]: 3.75 µM

Structure (SMILES): CC(=O)COc1ccc2c(c1)O/C(=C\c1ccc([N+](=O)[O-])cc1)C2=O
inhibition [2]: > 50%

Structure (SMILES): Oc1cc(C(O)O)c2cc(Oc3ccc4nc(O)cc(C(O)O)c4c3)ccc2n1
inhibition [2]: > 50%

Structure (SMILES): COc1c(OCCN2CCCCC2)cc(F)c2c(-c3ccc(O)c(Cl)c3)nc3[nH]nc(C)c3c12
IC50 [1]: ≤ 0.099 µM

Structure (SMILES): O=[N+]([O-])c1ccc2ncnc(Nc3ccc(O)cc3)c2c1
IC50 [1]: 8.66 µM

Structure (SMILES): CCc1nc(C)c(/C=C2\C(=O)Nc3ccccc32)[nH]1
IC50 [1]: 1.38 µM

Structure (SMILES): CC1CN(Cc2c(-c3cccs3)[nH]c3ncccc23)CC(C)O1 (stereo not given)
IC50 [1]: 9.29 µM

Structure (SMILES): Cc1cc(-c2cccc(NCCN)c2)c(/C=C2\C(=O)Nc3ccccc32)[nH]1
IC50 [1]: 0.0891 µM

Structure (SMILES): Cc1cc(-c2ccc(N)cc2)c(/C=C2\C(=O)Nc3ccccc32)[nH]1
IC50 [1]: 0.368 µM

Structure (SMILES): Cc1cc(-c2ccc(N)cc2)c(/C=C2\C(=O)Nc3ccc(N)cc32)[nH]1
IC50 [1]: 0.0683 µM

Structure (SMILES): Cc1[nH]c(/C=C2\C(=O)Nc3ccccc32)c(C)c1-c1ccc(NCCN)cc1
IC50 [1]: 0.415 µM

Structure (SMILES): CN(C)S(=O)(=O)c1ccc2c(c1)/C(=C/c1cc3c([nH]1)CCCC3)C(=O)N2
IC50 [1]: 0.85 µM

Other lines, results leading:

IC50 [1]: 1.73 µM
Structure (SMILES): O=C1Nc2ccccc2/C1=C/c1c[nH]nc1-c1ccccc1

inhibition [2]: > 50% | IC50 [1]: 2.85 µM
Structure (SMILES): Oc1ccc(Nc2ncnc3ccc(Br)cc23)cc1

inhibition [3]: 81.7% | inhibition [4]: 58.5% | inhibition [5]: -2.3% | inhibition [6]: 62.7% | inhibition [7]: 98.1% | inhibition [8]: 97.2% | inhibition [9]: 93.8% | inhibition [10]: 5.1% | inhibition [11]: 69.8% | inhibition [12]: 56.6% | inhibition [13]: 14% | inhibition [14]: 99.4% | inhibition [15]: 98.7% | inhibition [16]: 9% | inhibition [17]: -6.5% | IC50 [1]: 0.0618 µM | inhibition [18]: 12.7% | inhibition [19]: 39% | inhibition [20]: 86.5% | inhibition [21]: 4.9% | inhibition [22]: 100% | inhibition [23]: 97.6% | inhibition [24]: 5.1% | inhibition [25]: 34.2% | inhibition [26]: 91.2%
Structure (SMILES): Cc1cc(-c2cccc(N)c2)c(/C=C2\C(=O)Nc3ccccc32)[nH]1

IC50 [1]: ≤ 0.099 µM
Structure (SMILES): COc1cc2c(-c3ccc(O)cc3)nc3[nH]nc(C)c3c2cc1OC

inhibition [2]: > 50%
Structure (SMILES): Cn1cc(/C=C2\C(=O)Nc3ccccc32)c2ccccc21

inhibition [2]: > 50%
Structure (SMILES): CCc1nc(/C=C2\C(=O)Nc3ccccc32)c[nH]1

IC50 [1]: 0.91 µM
Structure (SMILES): Cc1[nH]c(/C=C2\C(=O)Nc3ccc(F)cc32)c(C)c1C(=O)O

inhibition [2]: > 50%
Structure (SMILES): Oc1ccc(C2Oc3cc(O)cc(O)c3CC2O)cc1 (stereo not given)

IC50 [1]: 0.149 µM
Structure (SMILES): Cc1cc(-c2ccc(NCCN)cc2)c(/C=C2\C(=O)Nc3ccccc32)[nH]1

IC50 [1]: 3.47 µM
Structure (SMILES): CCOC(=O)c1ccc(Nc2nc(Nc3ccc(Cl)cc3)c3nccnc3n2)cc1

inhibition [2]: > 50%
Structure (SMILES): O=C(OCc1cc(=O)oc2cc(O)c(O)cc12)c1cc2ccccc2cc1O

inhibition [2]: > 50%
Structure (SMILES): Oc1ccc(-n2cccc2)cc1C(O)O
